A number with no mark means an inactive call. Results filed as inconclusive are left out. The source made the active and inactive calls.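 Rule for the calls, unless noted: active = RAM network inhibition above 8.4% in each of two replicates, 3 SD over the compound average; inconclusive = above 8.4% inhibition in only one replicate; inactive = 8.4% inhibition or less in each replicate.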
Columns and labels:
[1] = S. cerevisiae growth inhibition in permissive medium (OD615), pilot counter-assay for S. cerevisiae lifespan shortening project, permissive growth control (AID 705;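 active = growth inhibition above 25% in both replicates, a cutoff set 3 SD above the mean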); conditions: OD615, 24 h, at 10 µM, hits give high values
Procedure, shortened: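 assay system = Saccharomyces cerevisiae strain carrying genetically modified DeaD replicative-lifespan system | technique = absorbance (optical density) at 615 nm | buffer or medium = permissive raffinose/galactose medium | timing = cells pre-grown 4 h, then 24 h compound exposure, 30 °C humidified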

[2] = S. cerevisiae growth inhibition in restrictive medium, OD615, pilot screen, restrictive growth control, yeast lifespan reduction project (AID 706;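 active = growth inhibition above a set limit, 3 SD over mean compound inhibition, in both replicates, cut at about 43% in these data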;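 note: modified DeaD lifespan yeast strain shifted to restrictive glucose medium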); conditions: OD615, 48 h, at 10 µM, hits give high values
Procedure, shortened: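 System: modified S. cerevisiae. Buffer or medium: CSMM-D glucose medium. Incubation: 4 h pre-growth plus 48 h compound exposure, 30 °C. Detection: absorbance (optical density) measured at 615 nm.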

[3] = doxorubicin toxicity protection in MRP-1 cells – H69AR cells, CellTiter-Glo, duplicate, MRP-1 activator project, pilot screen (AID 807;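 active = viability increase at or above a cutoff of the median across tested compounds plus 3 SD, cut at about 8.5% in these data, passing the limit was not always enough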;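 note: compound pretreatment 18-22 h then 72 h combined with doxorubicin; 0% = doxorubicin alone and 100% = vehicle without doxorubicin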); conditions: H69AR viability with doxorubicin, CellTiter-Glo luminescence; at 10 µM; hits give high values
[4] = viability of HCT116 without oncogenic beta-catenin – human colon tumor cells, pilot screen (AID 823;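 active = cell viability at or below a set limit in both duplicate runs, the limit being the all-compound median minus 4 SD, cut at about 23% in these data, passing the limit was not always enough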;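 note: 0% = wells killed by 20 µM Hyamine and 100% = untreated DMSO cell wells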); conditions: HCT116 beta-catenin knockout viability, CellTiter-Glo, 60 h; at 10 µM; hits give low values
[5] = viability of PTEN-null HCT116 cells – cell-based, HCT116 clonal line, CellTiter-Glo, pilot screen (AID 824;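 active = viability at or below 27.92% in each of two runs, the all-compound median minus 4 SD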;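 note: 0% = 20 µM Hyamine control and 100% = vehicle cell control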); conditions: HCT116 PTEN-deleted viability, 60 h, at 10 µM, hits give low values
[6] = RAM pathway blockade in budding yeast – dse1pr::URA3 reporter, 5-FOA selection, pilot screen (AID 869;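 active = inhibition over a set limit, the all-compound mean plus 3 SD, in both replicate runs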;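 note: 0% = DMSO wells with no growth and 100% = 10 µM 1-NA-PP1 with full growth; RAM network block rescues cells from 5-FOA so hits raise OD615 growth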); conditions: S. cerevisiae dse1pr::URA3 5-FOA growth, OD615, 2 d; at 10 µM; hits give high values; strain carries analog-sensitive mutant Cbk1 kinase
[7] = RAM signaling pathway blockade in yeast – S. cerevisiae, Pdr1DBD-CYC8 efflux-inhibited sensitized strain, primary screen (AID 1298);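 note: 0% = DMSO untreated cells without growth and 100% = 10 µM 1-NA-PP1 full growth; higher means more yeast growth rescued from 5-FOA killing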; conditions: S. cerevisiae cbk1-as DSE1-URA3 strain, 5-FOA growth OD615, 2 d; at 50 µM; hits give high values

Compound: COCCOC(=O)C1=C(C)NC2=C(C(=O)CCC2)C1c1ccc2c(c1)OCO2 (stereo not drawn)
- growth inhibition [1]: -3.56%
- growth inhibition [2]: -17.8%
- viability increase [3]: -2.23%
- viability [4]: 93.9%
- viability [5]: 93%
- inhibition [6]: 1.08%
- RAM network inhibition [7]: 0.14%

Compound: COC(=O)C1=C(C)N(Cc2cccnc2)C(=O)C1
- growth inhibition [1]: -10.7%
- growth inhibition [2]: -8.8%
- viability increase [3]: -1.77%
- viability [4]: 98.7%
- viability [5]: 102%
- inhibition [6]: 2.84%
- RAM network inhibition [7]: 5.02%

Compound: CCCCN1C(=O)C2C(c3ccc(OC)cc3O)NC(CC(C)C)(C(=O)O)C2C1=O (stereo not drawn)
- growth inhibition [1]: -7.45%
- growth inhibition [2]: -8.79%
- viability increase [3]: 0.44%
- viability [4]: 97.7%
- viability [5]: 92.7%
- inhibition [6]: 0.895%
- RAM network inhibition [7]: 0.99%

Compound: Cc1ccc(S(=O)(=O)N2CCCC2C(=O)Nc2nc3ccccc3s2)cc1 (stereo not drawn)
- growth inhibition [1]: -4.55%
- growth inhibition [2]: -5.41%
- viability increase [3]: -3.97%
- viability [4]: 79.7%
- viability [5]: 80.7%
- inhibition [6]: 2.12%
- RAM network inhibition [7]: 4.05%

Compound: Oc1c(C(c2ccccc2)N2CCCCC2)sc2ncnn12 (stereo not drawn)
- growth inhibition [1]: -0.17%
- growth inhibition [2]: -3.96%
- viability increase [3]: -0.8%
- viability [4]: 95.7%
- viability [5]: 91.8%
- inhibition [6]: 1.76%
- RAM network inhibition [7]: 0.66%

Compound: Cc1ccc(NC(=O)c2cc(NC(=O)C3CC=CCC3C(=O)O)ccc2N2CCOCC2)cc1 (stereo not drawn)
- growth inhibition [1]: -11.6%
- growth inhibition [2]: -5.87%
- viability increase [3]: -3.64%
- viability [4]: 97.3%
- viability [5]: 95.1%
- inhibition [6]: 1.23%
- RAM network inhibition [7]: 2.82%

Compound: CN1CCN(Cc2ccc(-c3ccc(Cl)cc3)o2)CC1
- growth inhibition [1]: -15.8%
- growth inhibition [2]: -22.6%
- viability increase [3]: -2.14%
- viability [4]: 86.1%
- viability [5]: 102%
- inhibition [6]: 1.56%
- RAM network inhibition [7]: 2.49%

Compound: CC1CCCCN1CCNC(=O)c1cnn2ccccc12 (stereo not drawn)
- growth inhibition [1]: -12.7%
- growth inhibition [2]: -9.32%
- viability increase [3]: -1.7%
- viability [4]: 101%
- viability [5]: 91.6%
- inhibition [6]: 2.58%
- RAM network inhibition [7]: 0.01%

Compound: CC1(C)NC(=O)N(CC(O)COc2ccc(N3C(=O)c4ccccc4C3=O)cc2)C1=O (stereo not drawn)
- growth inhibition [1]: -3.45%
- growth inhibition [2]: -3.49%
- viability increase [3]: -1.32%
- viability [4]: 102%
- viability [5]: 96.5%
- inhibition [6]: 1.87%
- RAM network inhibition [7]: 0.17%

Compound: CCOc1ccc(C2CC(c3ccc(F)cc3)Nc3nc(N)nn32)cc1 (stereo not drawn)
- growth inhibition [1]: 4.3%
- growth inhibition [2]: 6.27%
- viability increase [3]: 2.97%
- viability [4]: 105%
- viability [5]: 101%
- inhibition [6]: 0.7%
- RAM network inhibition [7]: 0.88%

Compound: COc1ccc(OC)c2[nH]c(=O)c(CCNC(=O)c3cc4ccccc4o3)cc12
- growth inhibition [1]: -6.5%
- growth inhibition [2]: -3.6%
- viability increase [3]: 2.38%
- viability [4]: 87.8%
- viability [5]: 94.7%
- inhibition [6]: 0.6%
- RAM network inhibition [7]: 7.96%

Compound: CCCC(=O)Nc1cc(=O)n(C)c(=O)n1C
- growth inhibition [1]: -12.8%
- growth inhibition [2]: -4.53%
- viability increase [3]: -1.04%
- viability [4]: 103%
- viability [5]: 94.8%
- inhibition [6]: 0.76%
- RAM network inhibition [7]: -0.88%

Compound: CCc1cc(Br)ccc1N1C(=O)C2CC=CCC2C1=O (stereo not drawn)
- growth inhibition [1]: -6.14%
- growth inhibition [2]: -7.71%
- viability increase [3]: 0.19%
- viability [4]: 86.5%
- viability [5]: 94.9%
- inhibition [6]: 1.2%
- RAM network inhibition [7]: 0.4%

Compound: COc1ccc(N2CSC3=C(C#N)C(c4cccc(OC)c4OC)CC(=O)N3C2)cc1 (stereo not drawn)
- growth inhibition [1]: -1.74%
- growth inhibition [2]: 26.5%
- viability increase [3]: -4.01%
- viability [4]: 95.6%
- viability [5]: 92.6%
- inhibition [6]: 1.48%
- RAM network inhibition [7]: 3.83%

Compound: O=C(Nc1ccc(Cl)cc1)C1CC2CCCC(C1)C2=O (stereo not drawn)
- growth inhibition [1]: -7.49%
- growth inhibition [2]: -3.51%
- viability increase [3]: 0.77%
- viability [4]: 97.2%
- viability [5]: 99.2%
- inhibition [6]: 0.77%
- RAM network inhibition [7]: 4.61%

Compound: Cn1c(SCC(=O)Nc2cccc(F)c2)nnc1-c1cccnc1
- growth inhibition [1]: -4.63%
- growth inhibition [2]: -4.04%
- viability increase [3]: 0.87%
- viability [4]: 105%
- viability [5]: 104%
- inhibition [6]: 0.035%
- RAM network inhibition [7]: 3.15%

Compound: CCc1ccc(NC(=O)CSc2nc3c(c(=O)n(C)c(=O)n3C)n2C)cc1
- growth inhibition [1]: 3.77%
- growth inhibition [2]: -8%
- viability increase [3]: -1.41%
- viability [4]: 91.8%
- viability [5]: 94.6%
- inhibition [6]: 1.03%
- RAM network inhibition [7]: 0.68%

Compound: CCOC(=O)C1CCN(C(=O)c2oc3ccc(S(=O)(=O)N4CCCCCC4)cc3c2C)CC1
- growth inhibition [1]: 0.58%
- growth inhibition [2]: -20.9%
- viability increase [3]: -3.23%
- viability [4]: 72.8%
- viability [5]: 78.9%
- inhibition [6]: 1.73%
- RAM network inhibition [7]: 0.3%

Compound: O=C1CSC(=S)N1Cc1cccnc1
- growth inhibition [1]: -15.3%
- growth inhibition [2]: 16.2%
- viability increase [3]: -8.48%
- viability [4]: 8.06% (active)
- viability [5]: 9.45% (active)
- inhibition [6]: 0.82%
- RAM network inhibition [7]: -0.15%

Compound: COc1ccc(S(=O)(=O)Cc2ccc(C(=O)N3CCN(C(=O)c4ccco4)CC3)o2)cc1
- growth inhibition [1]: 0.785%
- growth inhibition [2]: 1.27%
- viability increase [3]: -2.09%
- viability [4]: 92.8%
- viability [5]: 100%
- inhibition [6]: 2.06%
- RAM network inhibition [7]: 3.94%

Compound: COc1ccc(C(=O)N(Cc2nc(-c3ccc(C)cc3)no2)C(C)C)cc1OC
- growth inhibition [1]: -12.1%
- growth inhibition [2]: -6.13%
- viability increase [3]: 1.37%
- viability [4]: 93.6%
- viability [5]: 79.3%
- inhibition [6]: 3.8%
- RAM network inhibition [7]: 5.36%

Compound: CSc1nnc(NC(=O)C2CCCCC2)s1
- growth inhibition [1]: -7.81%
- growth inhibition [2]: -6.62%
- viability increase [3]: 0.06%
- viability [4]: 97%
- viability [5]: 99.3%
- inhibition [6]: -0.045%
- RAM network inhibition [7]: 0.63%

Compound: O=C(COc1ccc(S(=O)(=O)NC2CCCCC2)cc1)N1CCN(c2ccc(F)cc2)CC1
- growth inhibition [1]: -6.21%
- growth inhibition [2]: -0.445%
- viability increase [3]: -0.23%
- viability [4]: 65.5%
- viability [5]: 67.1%
- inhibition [6]: -0.725%
- RAM network inhibition [7]: 3.14%

Compound: CC1=CC(C)(C)Nc2ccc(OC(=O)c3ccco3)cc21
- growth inhibition [1]: 1.4%
- growth inhibition [2]: -5.68%
- viability increase [3]: -7.71%
- viability [4]: 0.49% (active)
- viability [5]: 0.6% (active)
- inhibition [6]: 0.475%
- RAM network inhibition [7]: 0.98%

Source: PubChem BioAssay
